Assay results published in ChEMBL document CHEMBL4007408, “Identification of Novel Triazole-Based Nicotinamide Phosphoribosyltransferase (NAMPT) Inhibitors Endowed with Antiproliferative and Antiinflammatory Activity” (J Med Chem, 2017).
Active and inactive are the calls of the source. No cut-off for these calls is given here.

Experiments:
[1] = target: Nicotinamide phosphoribosyltransferase (Mus musculus, UniProt Q99KQ4); experiment: Inhibition of recombinant mouse NAMPT expressed in bacterial expression system using nicotinamide as substrate after 1 hr by fluorescence based NMNAT-3 enzyme coupled assay; details: read-out: IC50
Nicotinamide phosphoribosyltransferase (Mus musculus, UniProt Q99KQ4), sequence (Q99KQ4 whole entry): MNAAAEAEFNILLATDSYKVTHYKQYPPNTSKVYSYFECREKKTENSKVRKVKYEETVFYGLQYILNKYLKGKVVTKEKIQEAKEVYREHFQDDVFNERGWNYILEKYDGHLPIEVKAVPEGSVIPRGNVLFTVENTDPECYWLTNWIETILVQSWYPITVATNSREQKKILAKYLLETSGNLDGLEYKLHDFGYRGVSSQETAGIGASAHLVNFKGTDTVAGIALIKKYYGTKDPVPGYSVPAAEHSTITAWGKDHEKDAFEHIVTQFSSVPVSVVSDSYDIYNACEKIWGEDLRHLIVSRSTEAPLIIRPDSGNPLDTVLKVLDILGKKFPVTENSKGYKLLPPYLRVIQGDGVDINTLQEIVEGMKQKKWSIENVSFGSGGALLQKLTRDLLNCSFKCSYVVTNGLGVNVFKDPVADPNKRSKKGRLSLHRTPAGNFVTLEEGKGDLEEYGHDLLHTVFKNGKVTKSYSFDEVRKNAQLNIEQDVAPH

SH-SY5Y = experiment: Cytotoxicity against human SH-SY5Y cells assessed as reduction in cell viability after 56 hrs by MTT assay; assay type: functional, cell-based; details: Homo sapiens, SH-SY5Y, 56 h; read-out: EC50
[2] = target: Nicotinamide phosphoribosyltransferase (Homo sapiens, UniProt P43490); experiment: Inhibition of NAMPT in human Jurkat T cells assessed as reduction in NAD levels; assay type: cell-based
Nicotinamide phosphoribosyltransferase (Homo sapiens, UniProt P43490), sequence (P43490 whole entry): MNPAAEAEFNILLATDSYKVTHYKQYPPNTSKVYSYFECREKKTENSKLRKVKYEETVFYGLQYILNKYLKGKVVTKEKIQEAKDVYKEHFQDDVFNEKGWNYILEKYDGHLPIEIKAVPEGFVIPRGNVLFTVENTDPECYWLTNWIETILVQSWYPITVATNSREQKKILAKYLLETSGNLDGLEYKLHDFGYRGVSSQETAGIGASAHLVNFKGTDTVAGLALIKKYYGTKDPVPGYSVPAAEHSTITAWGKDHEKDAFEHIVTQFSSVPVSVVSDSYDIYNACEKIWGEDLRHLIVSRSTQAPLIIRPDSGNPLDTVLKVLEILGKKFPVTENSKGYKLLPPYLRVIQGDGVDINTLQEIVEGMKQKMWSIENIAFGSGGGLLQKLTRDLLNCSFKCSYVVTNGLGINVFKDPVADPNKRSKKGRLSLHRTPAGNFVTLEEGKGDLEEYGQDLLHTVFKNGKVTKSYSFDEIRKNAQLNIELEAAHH

Liver [3] = experiment: Stability in human liver microsomes after 60 mins by LC-ESI-MS analysis; assay type: ADME, microsome; details: 1 h
Liver [4] = experiment: Stability in Wistar Han rat liver microsomes after 60 mins by LC-ESI-MS analysis; assay type: ADME, microsome; details: 1 h
[5] = Drug metabolism in Wistar Han rat liver microsomes assessed as mixed function oxidase mediated compound cleavage by measuring compound remaining after 60 mins in presence of NADPH-regenerating system by LC-UV analysis; assay type: ADME; details: read-out: Stability
Method in brief: (§1)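 Substrate at 50 μM final, with rat or human liver microsomes at 1.0 mg/ml protein, in 50 mM Tris-HCl pH 7.4. Mix held 3.3 mM MgCl2, 1% acetonitrile and an NADPH-regenerating system (1.3 mM β-NADP, 3.3 mM glucose 6-phosphate, 0.4 U/ml G6PDH). Shaken 60 min at 37 °C, stopped with ice-cold acetonitrile. LC-UV gave % residual substrate versus a no-microsome control, mean of two replicates.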

[6] = Drug metabolism in human liver microsomes assessed as mixed function oxidase mediated compound cleavage by measuring compound remaining after 60 mins in presence of NADPH-regenerating system by LC-UV analysis; assay type: ADME; details: read-out: Stability; method in brief: as §1
[7] = Drug metabolism in Wistar Han rat liver microsomes assessed as mixed function oxidase mediated compound degradation after 60 mins in presence of NADPH-regenerating system by LC-UV analysis; assay type: ADME; details: 1 h; method in brief: as §1
[8] = Drug metabolism in human liver microsomes assessed as mixed function oxidase mediated compound degradation after 60 mins in presence of NADPH-regenerating system by LC-UV analysis; assay type: ADME; details: 1 h; method in brief: as §1
Liver [9] = experiment: Drug metabolism in Wistar Han rat liver microsomes assessed as pyridine N-oxidation after 60 mins in presence of NADPH-regenerating system by LC-UV analysis; assay type: ADME, microsome; details: 1 h
Method in brief: (§2)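 Metabolites were characterized by LC-ESI-MSn on supernatants of 60 min, 37 °C incubations. Each used 50 μM substrate with rat or human liver microsomes (1.0 mg/ml protein) in 50 mM Tris-HCl pH 7.4 with 3.3 mM MgCl2, 1% acetonitrile and an NADPH-regenerating system. Reactions were quenched with cold acetonitrile and centrifuged.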

Liver [10] = experiment: Drug metabolism in human liver microsomes assessed as pyridine N-oxidation after 60 mins in presence of NADPH-regenerating system by LC-UV analysis; assay type: ADME, microsome; details: 1 h; method in brief: as §2
[11] = Half life in athymic Nu/Nu Harlan mouse at 10 mg/kg, iv administered as single dose up to 24 hrs by LC-ESI-MS analysis; assay type: ADME, organism-based; details: in vivo
[12] = AUC in athymic Nu/Nu Harlan mouse at 10 mg/kg, iv administered as single dose up to 24 hrs by LC-ESI-MS analysis; assay type: ADME, organism-based; set-up: time < 24 hr, dose 10 mg/kg, route intravenous; details: in vivo
[13] = Clearance in athymic Nu/Nu Harlan mouse at 10 mg/kg, iv administered as single dose up to 24 hrs by LC-ESI-MS analysis; assay type: ADME, organism-based; details: in vivo
[14] = Volume of distribution in athymic Nu/Nu Harlan mouse at 10 mg/kg, iv administered as single dose up to 24 hrs by LC-ESI-MS analysis; assay type: ADME, organism-based; details: in vivo
Mus musculus [15] = experiment: Drug metabolism in athymic Nu/Nu Harlan mouse blood assessed as N-oxide metabolite formation at 10 mg/kg, iv administered as single dose up to 24 hrs by LC-ESI-MS analysis; assay type: ADME, organism-based; details: in vivo
[16] = Apparent aqueous solubility of the compound; assay type: physicochemical; details: buffer
Method in brief: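 Kinetic solubility was measured by filtration. Compound from a 10 mM DMSO stock was diluted in PBS pH 7.4 to nominal 500 and 200 μM, shaken 90 min at room temperature and filtered. Filtrate was diluted 4:1 with acetonitrile and absorbance read at 260/280 nm. Concentration came from a calibration curve (3.13–500 μM in 80:20 PBS/acetonitrile, 5% DMSO; r2 >0.85) × 1.25. Run in duplicate.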

A2780 [17] = experiment: Cytotoxicity against human A2780 cells assessed as reduction in cell viability; assay type: functional, cell-based
A2780 [18] = experiment: Antitumor activity against human A2780 cells xenografted in athymic nu/nu Harlan mouse assessed as reduction in tumor growth at 10 mg/kg, ip bid administered for 8 consecutive days; assay type: functional, organism-based
Mus musculus [19] = experiment: Toxicity in athymic nu/nu Harlan mouse xenografted with human A2780 cells assessed as body weight loss at 10 mg/kg, ip bid administered for 8 consecutive days measured through out study; assay type: organism-based; details: in vivo
Fibrosarcoma cell = experiment: Antitumor activity against mouse fibrosarcoma cells allografted in athymic nu/nu Harlan mouse
Mammary cancer cell = experiment: Antitumor activity against mouse mammary cancer cells allografted in athymic nu/nu Harlan mouse
Mus musculus [20] = experiment: In vivo inhibition of NAMPT in DNBS-induced BALB/c mouse colitis model assessed as reduction in loss of body weight at 20 mg/kg, ip bid administered for 3 days post DNBS challenge; assay type: functional, organism-based
Mus musculus [21] = experiment: In vivo inhibition of NAMPT in DNBS-induced BALB/c mouse colitis model assessed as reduction in mucosal congestion at 20 mg/kg, ip bid administered for 3 days post DNBS challenge; assay type: functional, organism-based
Mus musculus [22] = experiment: In vivo inhibition of NAMPT in DNBS-induced BALB/c mouse colitis model assessed as reduction in erosion at 20 mg/kg, ip bid administered for 3 days post DNBS challenge; assay type: functional, organism-based
Mus musculus [23] = experiment: In vivo inhibition of NAMPT in DNBS-induced BALB/c mouse colitis model assessed as reduction in hemorrhagic ulcerations at 20 mg/kg, ip bid administered for 3 days post DNBS challenge; assay type: functional, organism-based
Mus musculus [24] = experiment: Downregulation of NAMPT expression in DNBS-induced BALB/c mouse colitis model at 20 mg/kg, ip bid administered for 3 days post DNBS challenge by Western blot analysis; assay type: functional, organism-based
Mus musculus [25] = experiment: In vivo inhibition of NAMPT in DNBS-induced BALB/c mouse colitis model assessed as reduction in neutrophil infiltration by measuring myeloperoxidase levels at 20 mg/kg, ip bid administered for 3 days post DNBS challenge by ELISA; assay type: functional, organism-based
Mus musculus [26] = experiment: Antiinflammatory activity of DSS-induced […] mouse colitis model assessed as reduction in loss of body weight at 20 mg/kg administered daily for 7 days post DSS challenge; assay type: functional, organism-based
Mus musculus [27] = experiment: Antiinflammatory activity of DSS-induced […] mouse colitis model assessed as disease activity index at 20 mg/kg administered daily for 7 days post DSS challenge (reference value: 6); assay type: functional
Mus musculus [28] = experiment: Antiinflammatory activity of DSS-induced […] mouse colitis model assessed as improved general condition at 20 mg/kg administered daily for 7 days post DSS challenge; assay type: functional, organism-based
Mus musculus [29] = experiment: Antiinflammatory activity of DSS-induced […] mouse colitis model assessed as reversion of changes in colon length at 20 mg/kg administered daily for 7 days post DSS challenge; assay type: functional, organism-based
Mus musculus [30] = experiment: Antiinflammatory activity of DSS-induced […] mouse colitis model assessed as reduction in neutrophil infiltration by measuring myeloperoxidase levels at 20 mg/kg administered daily for 7 days post DSS challenge by ELISA; assay type: functional, organism-based

c1ccc(-c2ccccc2OCCCCCCn2cc(-c3cccnc3)nn2)cc1
IC50 [1]: 3.8 nM | EC50 (SH-SY5Y): 5.2 nM | IC50 [2]: 6.7 nM | Stability (Liver [3]): Stable | Stability (Liver [4]): Stable | remaining at 1 h [5]: 31% | remaining at 1 h [6]: 49% | Drug metabolism [7]: Metabolite_Detected | Drug metabolism [8]: Metabolite_Detected | Drug metabolism (Liver [9]): Metabolite_Detected | Drug metabolism (Liver [10]): Metabolite_Detected | half-life [11]: 113 min | AUC at 24 h [12]: 859 ng·h/mL | clearance [13]: 194 mL/min/kg | Vd [14]: 31.8 L/kg | Drug metabolism (Mus musculus [15]): Metabolite_Notdetected | solubility [16]: Insoluble | IC50 (A2780 [17]): 3 nM | inhibition (A2780 [18]): Active | Activity (Mus musculus [19]): Non-Toxic | Activity (Fibrosarcoma cell): Active | Activity (Mammary cancer cell): Active | inhibition (Mus musculus [20]): Active | inhibition (Mus musculus [21]): Active | inhibition (Mus musculus [22]): Active | inhibition (Mus musculus [23]): Active | inhibition (Mus musculus [24]): Active | inhibition (Mus musculus [25]): Active | Activity (Mus musculus [26]): Active | Activity_index (Mus musculus [27]): 2.5 | Activity (Mus musculus [28]): Active | Activity (Mus musculus [29]): Active | Activity (Mus musculus [30]): Active
